Calls of active or inactive are those of the source. The calls are words filed in the database; no cut-off is given here.
Tests used:
Format in all cases: cell-based
[1] = target: T1, Retinoic acid receptor gamma (Homo sapiens) (UniProt P13631); test: Agonist activity at Gal4-LBD fused RARgamma (unknown origin) expressed in HEK293T cells after at 20 uM 14 to 16 hrs by dual-Glo luciferase assay
T1 sequence (whole entry): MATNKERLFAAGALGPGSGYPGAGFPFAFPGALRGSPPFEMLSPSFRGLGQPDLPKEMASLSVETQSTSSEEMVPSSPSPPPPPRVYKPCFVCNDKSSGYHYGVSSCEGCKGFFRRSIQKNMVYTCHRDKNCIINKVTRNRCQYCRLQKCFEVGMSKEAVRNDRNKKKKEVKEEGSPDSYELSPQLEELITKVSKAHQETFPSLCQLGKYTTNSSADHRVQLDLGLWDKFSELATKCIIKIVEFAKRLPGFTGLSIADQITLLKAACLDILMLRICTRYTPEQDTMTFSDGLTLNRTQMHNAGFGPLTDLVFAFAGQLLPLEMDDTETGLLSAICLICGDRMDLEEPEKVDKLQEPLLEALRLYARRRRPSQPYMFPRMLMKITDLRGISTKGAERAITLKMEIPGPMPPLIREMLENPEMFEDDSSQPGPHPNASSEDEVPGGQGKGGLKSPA
How it was run: (§1)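 Gal4-hybrid reporter gene selectivity panel of related nuclear receptors (PPARα/β/γ, RARα/β/γ) in HEK293T cells. Activity is read as mean fold activation versus 0.1% DMSO vehicle, n ≥ 2.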

[2] = target: T2, Peroxisome proliferator-activated receptor delta (Homo sapiens) (UniProt Q03181); test: Agonist activity at Gal4-LBD fused PPARbeta (unknown origin) expressed in HEK293T cells at 20 uM after 14 to 16 hrs by dual-Glo luciferase assay; how it was run: as §1
T2 sequence (whole entry): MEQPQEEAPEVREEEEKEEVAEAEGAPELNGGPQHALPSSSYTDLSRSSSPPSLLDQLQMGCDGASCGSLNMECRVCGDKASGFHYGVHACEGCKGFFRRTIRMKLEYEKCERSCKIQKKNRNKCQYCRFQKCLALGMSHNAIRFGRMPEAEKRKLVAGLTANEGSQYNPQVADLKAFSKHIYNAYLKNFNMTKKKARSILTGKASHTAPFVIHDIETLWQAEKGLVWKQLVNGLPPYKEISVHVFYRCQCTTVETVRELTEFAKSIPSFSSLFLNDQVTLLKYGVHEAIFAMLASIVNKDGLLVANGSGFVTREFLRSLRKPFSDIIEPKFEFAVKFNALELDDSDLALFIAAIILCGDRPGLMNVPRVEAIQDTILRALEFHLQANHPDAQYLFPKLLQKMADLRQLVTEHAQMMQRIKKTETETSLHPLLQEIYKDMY

[3] = target: T3, Retinoic acid receptor RXR-gamma (Homo sapiens) (UniProt P48443); test: Agonist activity at Gal4-LBD fused RXRgamma (unknown origin) expressed in HEK293T cells at 20 uM after 14 to 16 hrs by dual-Glo luciferase assay
T3 sequence (whole entry): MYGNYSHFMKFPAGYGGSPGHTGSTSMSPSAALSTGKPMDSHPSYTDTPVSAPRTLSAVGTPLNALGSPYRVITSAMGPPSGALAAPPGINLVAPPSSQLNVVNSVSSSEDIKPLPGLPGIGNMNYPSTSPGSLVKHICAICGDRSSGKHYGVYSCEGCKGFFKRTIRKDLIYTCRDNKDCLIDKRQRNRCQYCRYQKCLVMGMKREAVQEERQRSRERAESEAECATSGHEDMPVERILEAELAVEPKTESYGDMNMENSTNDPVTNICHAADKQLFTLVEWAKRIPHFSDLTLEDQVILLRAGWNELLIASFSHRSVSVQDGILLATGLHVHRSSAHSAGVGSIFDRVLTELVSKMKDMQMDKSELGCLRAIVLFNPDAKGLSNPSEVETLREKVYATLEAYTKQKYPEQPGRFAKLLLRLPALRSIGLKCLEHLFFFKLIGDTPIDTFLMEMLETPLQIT

[4] = target: T4, Retinoic acid receptor RXR-beta (Homo sapiens) (UniProt P28702); test: Agonist activity at Gal4-LBD fused RXRbeta (unknown origin) expressed in HEK293T cells assessed as fold activation at 10 uM after 14 to 16 hrs by dual-Glo luciferase assay relative to untreated control
T4 sequence (whole entry): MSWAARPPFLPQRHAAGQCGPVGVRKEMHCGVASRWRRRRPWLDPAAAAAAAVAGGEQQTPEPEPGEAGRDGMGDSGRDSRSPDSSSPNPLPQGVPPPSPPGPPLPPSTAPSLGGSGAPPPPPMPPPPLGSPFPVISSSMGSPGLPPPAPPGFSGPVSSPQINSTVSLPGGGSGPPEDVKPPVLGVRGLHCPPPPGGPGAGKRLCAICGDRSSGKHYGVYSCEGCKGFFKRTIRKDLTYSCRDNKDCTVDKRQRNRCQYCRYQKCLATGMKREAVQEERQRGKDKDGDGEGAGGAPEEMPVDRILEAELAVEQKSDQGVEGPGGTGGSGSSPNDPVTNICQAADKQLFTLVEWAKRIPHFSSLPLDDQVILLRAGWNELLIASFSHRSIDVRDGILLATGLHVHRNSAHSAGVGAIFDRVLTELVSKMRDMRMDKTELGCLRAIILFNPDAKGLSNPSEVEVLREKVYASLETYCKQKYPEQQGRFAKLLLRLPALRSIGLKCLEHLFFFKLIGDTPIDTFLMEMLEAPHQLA
How it was run: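 Gal4-hybrid RXRα/β/γ reporter gene assays in HEK293T cells. Fold activation is the maximal fold activation versus 0.1% DMSO.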

Row | Compound | Activity [1] | Activity [2] | Activity [3] | fold change (FC) [4]
1 | Cc1cc(-c2ccc(C(=O)O)cc2)cc(C(C)(C)C)c1 | Active | Active | inactive | –
2 | Cc1cc(-c2cc(C(C)(C)C)cc(C(C)(C)C)c2)ccc1C(=O)O | – | – | – | 31

— ChEMBL document CHEMBL4304816, “A Novel Biphenyl-based Chemotype of Retinoid X Receptor Ligands Enables Subtype and Heterodimer Preferences” (ACS Med Chem Lett, 2019)
